Test results reported in ChEMBL document CHEMBL1148277, “Synthesis and pharmacological evaluation of 3-(3,4-dichlorophenyl)-1-indanamine derivatives as nonselective ligands for biogenic amine transporters” (J Med Chem, 2004).

Columns and labels:
[1] = target: T1, Sodium-dependent dopamine transporter (Rattus norvegicus, UniProt P23977); assay: Reuptake inhibitory activity against dopamine DA transporter
[2] = target: T1, Sodium-dependent dopamine transporter; assay: Binding affinity for DA transporter using [125I]RTI-55 in frozen rat caudate membranes; assay type: cell membranes
Method in brief: (§1)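 Rat caudate membranes as stated in the lines. For NET binding, 5 mM KCl and 300 mM NaCl were added. Radioligand was in protease inhibitors (chymostatin, leupeptin, EDTA, EGTA). Ended by filtration over PEI-presoaked GF/B filters; Ki derived.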

[3] = target: T2, Norepinephrine transporter (Rattus norvegicus, UniProt Q9WTR4); assay: Reuptake inhibitory activity against NE transporter; assay type: functional
[4] = target: T2, Norepinephrine transporter; assay: Displacement of from norepinephrine transporter of frozen rat caudate membranes; assay type: cell membranes, Membrane; method in brief: as §1
[5] = target: T3, Sodium-dependent serotonin transporter (Rattus norvegicus, UniProt P31652); assay: Reuptake inhibitory activity against Serotonin transporter
Method in brief: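 [³H]5-HT uptake in crude synaptosomes from rat whole brain minus caudate, in Krebs phosphate buffer pH 7.4 with 1 mg/mL ascorbic acid and 50 μM pargyline. Stopped after 30 min by Tris-HCl/NaCl wash buffer and rapid GF/B filtration. Run twice, each in triplicate.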

[6] = target: T3, Sodium-dependent serotonin transporter; assay: (§2) Displacement of [125I]RTI-55 from serotonin transporter of frozen rat caudate membranes; assay type: cell membranes, Membrane; method in brief: as §1
[7] = target: T3, Sodium-dependent serotonin transporter; assay: as §2; assay type: cell membranes, Membrane; remark: listed apart in the source
Method in brief: as §1, with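 “lines. Incubated 18–24 h at 4 °C to equilibrium with radioligand and test drug in 55.2 mM sodium phosphate buffer, pH 7.4, with 1 mg/mL BSA.” for “lines.”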

T1 sequence (P23977 whole entry): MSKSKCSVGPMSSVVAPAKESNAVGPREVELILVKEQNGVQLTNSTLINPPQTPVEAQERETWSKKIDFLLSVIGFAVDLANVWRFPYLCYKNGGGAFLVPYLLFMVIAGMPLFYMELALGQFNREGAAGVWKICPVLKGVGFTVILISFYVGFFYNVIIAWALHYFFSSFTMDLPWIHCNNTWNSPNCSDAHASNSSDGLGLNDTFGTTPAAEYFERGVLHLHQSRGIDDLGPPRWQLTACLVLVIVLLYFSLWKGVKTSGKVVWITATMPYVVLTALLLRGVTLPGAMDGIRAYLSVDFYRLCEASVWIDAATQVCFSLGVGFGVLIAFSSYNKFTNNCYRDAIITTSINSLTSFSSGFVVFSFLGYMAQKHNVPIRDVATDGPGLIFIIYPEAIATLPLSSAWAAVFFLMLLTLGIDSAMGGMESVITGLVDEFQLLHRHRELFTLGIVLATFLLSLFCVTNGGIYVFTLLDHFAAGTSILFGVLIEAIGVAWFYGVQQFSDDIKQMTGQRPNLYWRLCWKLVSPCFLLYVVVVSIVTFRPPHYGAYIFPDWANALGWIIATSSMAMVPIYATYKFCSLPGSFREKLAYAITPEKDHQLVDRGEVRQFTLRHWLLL
T2 sequence (Q9WTR4 whole entry): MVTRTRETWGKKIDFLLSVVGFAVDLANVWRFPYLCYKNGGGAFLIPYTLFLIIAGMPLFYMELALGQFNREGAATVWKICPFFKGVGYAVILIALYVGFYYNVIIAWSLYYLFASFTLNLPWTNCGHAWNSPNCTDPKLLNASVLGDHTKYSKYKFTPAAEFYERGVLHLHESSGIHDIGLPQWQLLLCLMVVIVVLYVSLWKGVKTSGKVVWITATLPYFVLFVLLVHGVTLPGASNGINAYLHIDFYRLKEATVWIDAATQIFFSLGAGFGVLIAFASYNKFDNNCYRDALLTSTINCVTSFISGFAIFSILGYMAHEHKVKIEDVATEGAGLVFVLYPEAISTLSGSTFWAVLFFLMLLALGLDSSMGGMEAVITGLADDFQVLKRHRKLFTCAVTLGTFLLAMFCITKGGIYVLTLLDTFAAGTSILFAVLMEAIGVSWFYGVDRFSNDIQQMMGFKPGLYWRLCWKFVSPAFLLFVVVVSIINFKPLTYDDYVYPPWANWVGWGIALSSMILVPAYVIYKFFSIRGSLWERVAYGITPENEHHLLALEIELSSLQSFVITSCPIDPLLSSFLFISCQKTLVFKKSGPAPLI
T3 sequence (P31652 whole entry): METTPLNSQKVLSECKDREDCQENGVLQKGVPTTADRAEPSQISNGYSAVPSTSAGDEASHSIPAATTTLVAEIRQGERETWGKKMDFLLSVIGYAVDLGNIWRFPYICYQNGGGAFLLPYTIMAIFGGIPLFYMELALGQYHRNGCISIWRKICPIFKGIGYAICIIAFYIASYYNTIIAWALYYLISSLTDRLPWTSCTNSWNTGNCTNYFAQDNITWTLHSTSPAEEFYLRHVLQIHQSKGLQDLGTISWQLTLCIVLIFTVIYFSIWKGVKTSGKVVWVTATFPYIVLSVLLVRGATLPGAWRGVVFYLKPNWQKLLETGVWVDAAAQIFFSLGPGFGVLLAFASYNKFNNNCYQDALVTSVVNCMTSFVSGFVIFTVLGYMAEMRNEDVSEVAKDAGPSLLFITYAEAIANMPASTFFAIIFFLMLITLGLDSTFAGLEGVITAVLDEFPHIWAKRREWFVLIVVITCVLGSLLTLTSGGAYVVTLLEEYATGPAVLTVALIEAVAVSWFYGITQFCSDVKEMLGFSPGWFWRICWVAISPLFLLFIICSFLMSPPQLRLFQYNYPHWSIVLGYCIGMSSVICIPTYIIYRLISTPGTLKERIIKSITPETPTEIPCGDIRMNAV

| SMILES | Ki [1] [nM] | Ki [2] [nM] | Ki [3] [nM] | Ki [4] [nM] | Ki [5] [nM] | Ki [6] [nM] | Ki [7] [nM] |
| --- | --- | --- | --- | --- | --- | --- | --- |
| CN[C@@H]1C[C@@H](c2ccc(Cl)c(Cl)c2)c2ccc(OC)cc21 | 12 | 9 | 34 | 7 | 19 | 0.7 | – |
| CN[C@H]1C[C@H](c2ccc(Cl)c(Cl)c2)c2ccc(OC)cc21 | 600 | 600 | 650 | 820 | 109 | – | 51 |
| CNC1CC(c2ccc(Cl)c(Cl)c2)c2ccc(OC)cc21 (cis isomer) | – | 96 | – | 170 | – | – | 0.3 |
| CCN(CC)C1CC(c2ccc(Cl)c(Cl)c2)c2ccc(OC)cc21 (cis isomer) | – | 1310 | – | > 4700 | – | 26 | – |
| CNC1CC(c2ccc(Cl)c(Cl)c2)c2ccc(OC)cc21 (trans isomer) | – | 12 | – | 15 | – | 1.1 | – |
| CNC1CC(c2ccc(Cl)c(Cl)c2)c2ccc(O)cc21 (trans isomer) | – | 11 | – | 24 | – | 3 | – |
| CCN(CC)C1CC(c2ccc(Cl)c(Cl)c2)c2ccc(O)cc21 (trans isomer) | – | 40 | – | 1330 | – | 0.7 | – |
| CCN(CC)C1CC(c2ccc(Cl)c(Cl)c2)c2ccc(OC)cc21 (trans isomer) | – | 140 | – | 1010 | – | 1.3 | – |
